IC50, Activity and Ratio data for 15 molecules are collected here from ChEMBL document CHEMBL1149875, “DNA threading bis(9-aminoacridine-4-carboxamides): effects of piperidine sidechains on DNA binding, cytotoxicity and cell cycle arrest” (Bioorg Med Chem, 2008).

The test system of assay [1] is CCRF-CEM. The assay can be described thus: Cytotoxicity against human CCRF-CEM cells after 72 hrs. The class given is functional, cell-based. Summed up: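 CCRF-CEM human leukaemia cells exposed to agents for 72 h at 37 °C in RPMI 1640 with 10% foetal bovine serum. Cells counted with a Coulter Counter, duplicates per concentration, experiment repeated ≥3 times; IC50 from curve fitting.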

The subject of assay [2] is CCRF-CEM. Put plainly: Cell cycle arrest in human CCRF-CEM cells assessed as accumulation at G2/M phase after 24 hrs by flow cytometry. Format: functional, cell-based. A digest of the protocol: (§1)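 CCRF-CEM cells seeded at 1 × 10^5 per ml in flasks and grown 24 h. Drug then added at 1×, 2×, 5× or 10× the measured 72 h IC50 and cells incubated a further 24 h; untreated controls. Cells washed in PBS, fixed in ice-cold ethanol, stained with propidium iodide and analysed by flow cytometry for % cells at G2/M.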

The next assay deals with Escherichia coli. The assay can be described thus: Binding affinity to Escherichia coli pBR322 DNA assessed as equivalence binding ratio by agarose gel electrophoresis. Summed up: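 Supercoiled pBR322 closed circular DNA (150 ng, 23.6 µM bp) mixed with dimer in tris acetate buffer pH 7.5, 40 mM for Pip dimers and 10 mM for NMP dimers; 1 h dark incubation at room temperature; 0.8% agarose gel, 74 V (5 V/cm), 1 h 15 min. Equivalence ratio in base-pair units, taken where supercoiling is removed and closed and nicked circles co-migrate; ≥3 titrations.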

The test system of assay [3] is CCRF-CEM. The assay can be described thus: Cell cycle arrest in human CCRF-CEM cells assessed as accumulation at G2/M phase at 10 times IC50 after 24 hrs by flow cytometry. Format: functional. A digest of the protocol:
as §1
Background: Flow cytometry measures light scatter and fluorescence of single cells or particles in a stream.

Assay [4] deals with CCRF-CEM. The assay can be described thus: Cell cycle arrest in human CCRF-CEM cells assessed as accumulation at G2/M phase at 5 times IC50 after 24 hrs by flow cytometry. Format: functional. A digest of the protocol:
as §1

The subject of assay [5] is CCRF-CEM. The assay can be described thus: Cell cycle arrest in human CCRF-CEM cells assessed as accumulation at G2/M phase at 1 time IC50 after 24 hrs by flow cytometry. The class given is functional. A digest of the protocol:
as §1

Active and inactive are the calls of the source. The rule behind the calls is not given here. *1 amine or outer side, *2 acyl side, *3 side chain or, on linkers, in order; H or OH if unused. Where a SMILES comes first, the peptide text is derived from it. Bridges are numbered along the chain shown (N, C = ends). Roman numbers before positions name the chains, in order. [ ]: non-standard residue; d: D form. Actinocin(1to9) = Cc1c2oc3c(C)ccc(C(=O)[*:2])c3nc-2c(C(=O)[*:1])c(N)c1=O; NMeV = CN[C@H](C(=O)O)C(C)C; Sar = CNCC(=O)O

As to `O=C(NCCN1CCCCC1)c1cccc2c(NCCNCCNCCNc3c4ccccc4nc4c(C(=O)NCCN5CCCCC5)cccc34)c3ccccc3nc12`, in the assay with CCRF-CEM [1], the IC50 (as a rule, the midpoint of a concentration-inhibition curve) is 0.27 µM. The result with CCRF-CEM [2] was inactive. For the same molecule, the Ratio in the assay on Escherichia coli worked out at 0.16.
For the molecule `CN1CCC(NC(=O)c2cccc3c(NCCCCCCNc4c5ccccc5nc5c(C(=O)NC6CCN(C)CC6)cccc45)c4ccccc4nc23)CC1`, 0.21 µM corresponded to half-maximal inhibition with CCRF-CEM [1] (IC50). In addition, in the assay with Escherichia coli, the Ratio was 0.25.
In turn, `O=C(NCCN1CCCCC1)c1cccc2c(NCCN3CCN(CCNc4c5ccccc5nc5c(C(=O)NCCN6CCCCC6)cccc45)CC3)c3ccccc3nc12` gave an IC50 in the assay with CCRF-CEM [1] of 0.13 µM. Besides, the result in the assay with CCRF-CEM [2] was inactive. The Ratio with Escherichia coli was 0.13.
Molecule `CN1CCC(NC(=O)c2cccc3c(NCCNCCNCCNc4c5ccccc5nc5c(C(=O)NC6CCN(C)CC6)cccc45)c4ccccc4nc23)CC1` showed an IC50 in the assay on CCRF-CEM [1] of 1.1 µM. Moreover, the Activity in the assay on CCRF-CEM [3] was determined as 40%. Also, the Ratio in the assay on Escherichia coli was determined as 0.11.
`CN1CCC(NC(=O)c2cccc3c(NCCN4CCN(CCNc5c6ccccc6nc6c(C(=O)NC7CCN(C)CC7)cccc56)CC4)c4ccccc4nc23)CC1` showed an IC50 in the assay on CCRF-CEM [1] of 0.8 µM. The Activity in the assay with CCRF-CEM [4] came out at 52%.
Turning to `COc1cc(NS(C)(=O)=O)ccc1Nc1c2ccccc2nc2ccccc12` [AMSACRINE], in the assay with CCRF-CEM [1], the half-maximal inhibitory concentration (IC50) turned out to be 0.13 µM. In addition, the Activity in the assay on CCRF-CEM [5] is recorded as 68%.
`O=C(NCCN1CCCCC1)c1cccc2c(NCCCNCCCNc3c4ccccc4nc4c(C(=O)NCCN5CCCCC5)cccc34)c3ccccc3nc12` had an IC50 with CCRF-CEM [1] of 0.26 µM. Further, the result in the assay on CCRF-CEM [2] was inactive. The Ratio in the assay with Escherichia coli amounted to 0.14.
In turn, `CN(C)CCNC(=O)c1cccc2c(N)c3ccccc3nc12` came in with an IC50 in the assay on CCRF-CEM [1] of 0.12 µM. The Activity with CCRF-CEM [3] is 61%.
In turn, `CN1CCC(NC(=O)c2cccc3c(NCCCNCCCNc4c5ccccc5nc5c(C(=O)NC6CCN(C)CC6)cccc45)c4ccccc4nc23)CC1` had an IC50 with CCRF-CEM [1] of 0.68 µM. Also, the Activity with CCRF-CEM [3] came out at 50%. In the assay on Escherichia coli, the Ratio stood at 0.24.
With `O=C(NCCN1CCCCC1)c1cccc2c(NCCCCCCCCNc3c4ccccc4nc4c(C(=O)NCCN5CCCCC5)cccc34)c3ccccc3nc12`, half-maximal inhibition with CCRF-CEM [1] (IC50) required 0.099 µM. Further, the outcome in the assay on CCRF-CEM [2] was inactive. Besides, the Ratio in the assay with Escherichia coli amounted to 0.16.
On to `Cc1c2oc3c(C)ccc(C(=O)N[C@@H]4C(=O)N[C@H](C(C)C)C(=O)N5CCC[C@H]5C(=O)N(C)CC(=O)N(C)[C@@H](C(C)C)C(=O)O[C@@H]4C)c3nc-2c(C(=O)N[C@@H]2C(=O)N[C@H](C(C)C)C(=O)N3CCC[C@H]3C(=O)N(C)CC(=O)N(C)[C@@H](C(C)C)C(=O)O[C@@H]2C)c(N)c1=O` [DACTINOMYCIN] (I: T[dV]P[Sar][NMeV] / II: T[dV]P[Sar][NMeV]; ester I:1-I:C, II:1-II:C; linker I:N-II:N via Actinocin(1to9)), for which the IC50 with CCRF-CEM [1] came to 0.0016 µM. In addition, in the assay on CCRF-CEM [2], the outcome was inactive.
In the case of `CN1CCC(NC(=O)c2cccc3c(NCCCCNCCCNc4c5ccccc5nc5c(C(=O)NC6CCN(C)CC6)cccc45)c4ccccc4nc23)CC1`, inhibition with CCRF-CEM [1] was half-maximal at 0.34 µM (IC50). In addition, in the assay on Escherichia coli, the Ratio came to 0.21.
With `O=C(NCCN1CCCCC1)c1cccc2c(NCCCCCCNc3c4ccccc4nc4c(C(=O)NCCN5CCCCC5)cccc34)c3ccccc3nc12`, the midpoint of inhibition in the assay on CCRF-CEM [1], the IC50, lay at 0.2 µM. Also, the result in the assay on CCRF-CEM [2] was inactive. Besides, in the assay with Escherichia coli, the Ratio worked out at 0.14.
As to `CN1CCC(NC(=O)c2cccc3c(NCCCCCCCCNc4c5ccccc5nc5c(C(=O)NC6CCN(C)CC6)cccc45)c4ccccc4nc23)CC1`, the midpoint of inhibition with CCRF-CEM [1], the IC50, lay at 0.13 µM. In addition, the Activity with CCRF-CEM [3] is 43%. Further, the Ratio with Escherichia coli is 0.175.
In the case of `O=C(NCCN1CCCCC1)c1cccc2c(NCCCCNCCCNc3c4ccccc4nc4c(C(=O)NCCN5CCCCC5)cccc34)c3ccccc3nc12`, the IC50 with CCRF-CEM [1] stood at 0.23 µM. In addition, in the assay with CCRF-CEM [2], the result was inactive. For the same molecule, the Ratio in the assay with Escherichia coli is 0.135.
